Compound activity (PubChem)
GSK3 alpha inh – human GSK-3 alpha kinase inhibition; 320,000 compounds, 0.1% hits; inhibition, % at 10 µM; AID 2650; ADP-Glo luminescence, 60 min; P49840;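 active = more than half of replicates show inhibition above 20%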;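 note: GST-tagged GSK-3 alpha with peptide substrate and 25 µM ATP; 0% = DMSO neutral wells and 100% = GW8510 positive control wells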
Target sequence (P49840 whole entry, looked up): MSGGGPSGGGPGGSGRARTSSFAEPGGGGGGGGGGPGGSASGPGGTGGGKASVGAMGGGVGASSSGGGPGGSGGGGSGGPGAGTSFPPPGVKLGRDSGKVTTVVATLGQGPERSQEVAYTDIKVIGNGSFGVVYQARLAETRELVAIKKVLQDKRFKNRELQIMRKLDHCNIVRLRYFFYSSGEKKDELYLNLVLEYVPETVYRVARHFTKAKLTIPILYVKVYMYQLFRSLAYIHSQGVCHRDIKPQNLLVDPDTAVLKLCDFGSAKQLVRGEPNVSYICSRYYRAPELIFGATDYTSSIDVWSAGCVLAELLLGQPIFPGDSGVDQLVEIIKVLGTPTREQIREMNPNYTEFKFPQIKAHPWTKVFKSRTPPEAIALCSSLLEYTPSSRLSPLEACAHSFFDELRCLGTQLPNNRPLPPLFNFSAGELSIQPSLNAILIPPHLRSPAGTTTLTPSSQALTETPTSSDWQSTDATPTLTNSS
STK33 kinase inh – human STK33 kinase inhibition | 320,000 compounds, 0.073% hits | AID 2661 | purified STK33, MBP phosphorylation, ADP-Glo luminescence | inhibition, % at 10 µM | Q9BYT3;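 active = inhibition at or above 25%, using the most active replicate where run in duplicate; inactive = inhibition below 25%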
Dyrk1A ADPGlo – inhibitors of rat Dyrk1A kinase | ADP-Glo luminescence, NFATc1 peptide | 310,000 compounds, 0.43% hits | inhibition, % at 12.5 µM; in the data active = inhibition above about 50%;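 note: plate controls were vehicle with enzyme for no effect and no enzyme for full effect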
GSK3beta inhib – inhibitors of human GSK3beta kinase. P49841. GST-GSK3beta kinase, ADP-Glo luminescence, 60 min; stronger effect = lower value. activity score (negative = inhibition), % at 10 µM. 300,000 compounds, 0.038% hits;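 active = more than half of replicate wells score below -50%, meaning over 50% inhibition versus plate controls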;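 note: 0% = median DMSO wells and -100% = median GW8510 positive control wells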
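Test system: GST-tagged human GSK3beta kinase, cell-free; evaluation: activity score scaled between in-plate DMSO and GW8510 controls; measured by: ADP-Glo luminescence; incubation: 60 min reaction, RT; benchmarks: DMSO and 20 µM GW8510; reagent: peptide substrate plus 25 µM ATP (final); medium: Tris/MgCl2 kinase buffer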
An asterisk follows results filed as active; · = no result given. This excerpt belongs to a sample that is enriched for hits.

SMILES	GSK3 alpha inh	STK33 kinase inh	Dyrk1A ADPGlo	GSK3beta inhib
O=C(Cn1cnc2c(OCc3ccccc3)ncnc21)N[C@H](CO)Cc1cc2ccccc2[nH]1	0	0	3	·
OCC1OC(n2ccc3c(SCc4ccccc4)ncnc32)C(O)C1O (configuration not stated)	·	·	-2	·
CC1(C)OC(=O)C(=Cc2ccc(-c3ccc(S(N)(=O)=O)cc3)o2)C(=O)O1	-1	-1	-1	0
Cc1[nH]nc2c1C(c1cccs1)C1=C(CCCC1=O)N2 (configuration not stated)	70*	8	5	-50*
COc1ccc(N2CSC3=C(C#N)C(c4cccs4)CC(=O)N3C2)cc1 (configuration not stated)	91*	1	3	-50
CC1CCCCC12NC(=O)N(CC(=O)Nc1sc3c(c1C(N)=O)CCC3)C2=O (configuration not stated)	58*	0	1	-3
N#CC1=C2SCN(c3ccc(F)cc3)CN2C(=O)CC1c1cccc(F)c1 (configuration not stated)	56*	0	6	-1
O=C(O)C1OC(Oc2c(-c3ccc(O)c(O)c3)oc3cc(O)cc(O)c3c2=O)C(O)C(O)C1O (configuration not stated)	6	1	·	0
O=c1c(/C=N/O)c(Nc2ccccc2)nc2ccccn12	2	57*	·	2
COC(=O)c1nnn(-c2nonc2N)c1CSCCO	67*	1	25	-74*
O=C(Nc1ccc2ccccc2c1)c1ccccc1F	-6	1	15	-2
Cc1[nH]nc2c1C(c1cccs1)C1=C(CC(C)(C)CC1=O)N2 (configuration not stated)	99*	1	·	-82*
O/N=C/c1cn(-c2ccccc2)nc1-c1cccnc1	71*	0	0	-29
COc1cccc(-c2onc3ccc(C(=O)/C=C/N(C)C)cc23)c1	16	54*	10	1
Cc1ccc(-c2nn(-c3ccccc3)cc2/C=N/O)cc1	78*	3	·	-52*
COc1ccc(Nc2nc(N)c(C(=O)c3ccc(F)cc3)s2)cc1	62*	3	-3	-45
CCCNc1nc(C)cc(-c2cc(-c3ccc(Cl)cc3)on2)n1	-2	0	4	2
COC(=O)c1ccccc1NC(=O)c1ccnn1C	·	2	1	-1
CC1(C)CC(=O)C=C(NCCc2c[nH]c3ccccc23)C1	1	0	·	-11
Cc1oc2ccc(O)c(CN3CCOCC3)c2c1C(=O)c1ccc(Cl)cc1	9	-1	9	1
CN(C)c1ccc(C(CNS(=O)(=O)c2ccc3ccccc3c2)N2CCOCC2)cc1 (configuration not stated)	-4	0	3	6
Cc1ccc(OCC(=O)N(Cc2ccccc2)c2c(N)n(Cc3ccccc3)c(=O)[nH]c2=O)c(C)c1	-4	1	-4	·
CCc1nc(SCC(=O)N2CCCCC2)c2c(=O)n(C)c(=O)n(C)c2n1	1	0	-5	-4
O=c1c2ccccc2oc2ccc(NCCCN3CCOCC3)cc12	3	50*	5	2
COc1ccc(OC)c(Nc2nc(NCCCN(C)C)nc(N)c2[N+](=O)[O-])c1	88*	14	39	-65*
SMILES	GSK3 alpha inh	STK33 kinase inh	Dyrk1A ADPGlo	GSK3beta inhib
CC(C)(C)N=Cc1c(O)ccc2oc3c(c12)CCCC3	-2	0	-1	3
CN(C)Cc1c(C(=O)N/N=C/c2ccncc2)nnn1-c1nonc1N	64*	0	12	-29
Cc1[nH]nc2c1C(c1ccc(O)cc1)C1=C(CC(C)(C)CC1=O)N2 (configuration not stated)	86*	0	11	-74*
Cc1oc2c(Cl)c(Cl)c(O)c(CN(C)C)c2c1C(=O)c1ccc(Cl)cc1	70*	-1	15	7
O=C(CN1CCN(Cc2ccccc2)CC1)Nc1ccc(Br)cc1	0	-1	-1	0
NS(=O)(=O)c1ccc2c(c1)C(=NO)c1cc(S(N)(=O)=O)ccc1-2	-1	72*	6	2
CC(=O)Oc1cc(O)c2c(=O)c(OC(C)=O)c(-c3ccc(OC(C)=O)c(OC(C)=O)c3)oc2c1	29	11	86*	-22
CCN1CCN(c2cc(C)c3cc(NC(=O)c4ccc(Br)o4)ccc3n2)CC1	-2	29*	4	1
Cc1cc(C(=O)O)ccc1N=Cc1c(O)ccc2ccccc12	0	26*	·	1
CCc1ccccc1N1C(=O)[C@@H]2Cc3ccccc3CN2C1=O	-3	1	·	-4
CCN1CCN(C(=O)CS(=O)(=O)Cc2nc(-c3cccc(OC)c3)oc2C)CC1	-2	-1	-2	17
c1nc2sc3c(c2c2nnnn12)CCC3	5	2	10	-1
COc1cc(/C=N/n2c(-c3cc(C)[nH]n3)n[nH]c2=S)ccc1O	10	31*	11	-2
S=C(Nc1ccc(Cl)cc1)Nc1cccc2cnccc12	5	6	26	-2
Cc1cc(NC(=O)C2CCN(C(=O)c3ccco3)CC2)ccc1Br	0	0	10	-2
COCCCNC(=S)Nc1ccc2c(c1)OCCO2	0	0	2	-2
CCC(C(=O)Nc1ccc2[nH]ncc2c1)c1ccccc1 (configuration not stated)	12	26*	26	2
Cc1ccccc1Nc1cc2ccccc2c(=O)[nH]1	-5	0	52*	-5
COCCNc1nc(N)c([N+](=O)[O-])c(NC2CCCCC2)n1	61*	1	3	-19
CCOc1ccc(-c2cc(CCCC(=O)N3CCN(c4ccc(OC)cc4)CC3)no2)cc1	-1	-1	5	5
CN(C)Cc1c(C(=O)N/N=C/c2ccoc2)nnn1-c1nonc1N	0	1	25	-1
COC(=O)c1ccc(CSc2nnc(-c3ccncc3)o2)o1	66*	-1	-10	-42
Cc1ccc(C(=O)CN2C(=O)C(=O)N(Cc3ccccc3)C2=O)cc1	1	-2	3	0
c1ccc(CNc2ncnc3scc(-c4cccs4)c23)nc1	57*	11	25	-37
CCCc1nc2c([nH]1)c(=O)n(C)c(=O)n2C	9	0	6	0
SMILES	GSK3 alpha inh	STK33 kinase inh	Dyrk1A ADPGlo	GSK3beta inhib
O=C(O)c1cccc2c1-c1ccccc1/C2=N\Nc1ccccc1	-1	-2	7	1
NC(=O)C1CCN(C2=C(Cl)C(=O)c3ccccc3C2=O)CC1	0	1	0	1
Cn1cc(S(=O)(=O)N2CCc3ccccc32)cc1C(=O)NC(C)(C)C	0	0	-4	0
CSc1nc2sccc2c(=O)[nH]1	2	1	0	2
Cc1ccc(C2C3=C(CC(C)(C)CC3=O)Nc3[nH]c(=S)[nH]c(=O)c32)cc1 (configuration not stated)	·	-1	-5	-2
COc1cccc(C(=O)O/N=C(\N)CS(=O)(=O)c2ccccc2)c1	0	-1	-5	4
CCOc1ccc(-c2cc(CCCC(=O)NCCCOC)no2)cc1	0	28*	-1	2
